In brackets after ≈: the same amount, converted by molar mass. Activity calls are given as the source filed them. The rule behind the calls is not given here.
How the values were obtained:
Type in all cases: functional
[1] = test system: Mycobacterium tuberculosis variant bovis BCG; experiment: Antitubercular activity against dormant Mycobacterium bovis BCG ATCC 35734 after 12 days by nitrate reductase assay; settings: for MIC90: ATCC 35734, 288 h
[2] = test system: Mycobacterium tuberculosis variant bovis BCG; experiment: Antitubercular activity against active Mycobacterium bovis BCG ATCC 35734 after 8 days by nitrate reductase assay; settings: for MIC90: ATCC 35734, 192 h
[3] = test system: Mycobacterium tuberculosis variant bovis BCG; experiment: Antitubercular activity against drug resistant dormant Mycobacterium bovis BCG ATCC 35734 at 3 to 30 ug/ml after 12 days by nitrate reductase assay
[4] = test system: Mycobacterium tuberculosis; experiment: Antitubercular activity against drug resistant active Mycobacterium tuberculosis H37Ra ATCC 25177 after 8 days by XTT reduction menadione assay; settings: H37Ra ATCC 25177, 192 h
Procedure, shortened: (§1)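 H37Ra was tested by microdilution in 96-well plates, at 30–0.001 μg/mL in one-third dilutions. Each plate carried a rifampicin and isoniazid dilution series as positive controls. Growth was scored by XTT reduction menadione assay (XRMA) and cross-checked by a final absorbance reading at 600 nm.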

[5] = test system: Mycobacterium tuberculosis; experiment: Antitubercular activity against drug resistant dormant Mycobacterium tuberculosis H37Ra ATCC 25177 after 12 days by XTT reduction menadione assay; settings: H37Ra ATCC 25177, 288 h; procedure, shortened: as §1

Row | Compound | MIC90 [1] | MIC90 [2] | Activity [3] | MIC90 [4] | MIC90 [5] | Activity [1] | Activity [2]
1 | Cc1ccc(O)c(C(=O)CC(=O)c2cc3ccccc3s2)c1 | 0.71 mg/L (≈ 2.29 µM) |  |  |  |  |  | 
2 | Cc1cc(O)c(C(=O)CC(=O)c2cc3ccccc3s2)cc1Cl | 0.9 mg/L (≈ 2.61 µM) | 0.56 to 1.9 mg/L (≈ 1.62 to 5.51 µM) | >97% |  |  |  | 
3 | O=C(CC(=O)c1cc(Br)ccc1O)c1cc2ccccc2s1 | 1.77 mg/L (≈ 4.72 µM) | 1.16 mg/L (≈ 3.09 µM) | >97% | 8.04 mg/L (≈ 21.4 µM) | 7.11 mg/L (≈ 18.9 µM) |  | 
4 | O=C(CC(=O)c1ccccc1O)c1cc2ccccc2s1 | 1.36 mg/L (≈ 4.59 µM) | 2.34 mg/L (≈ 7.9 µM) | >97% | 12.4 mg/L (≈ 41.9 µM) | 2.87 mg/L (≈ 9.68 µM) |  | 
5 | Oc1ccc(Cl)cc1-c1cc(-c2cc3ccccc3s2)[nH]n1 |  |  | >97% |  |  |  | 
6 | O=C(CC(=O)c1cc(Cl)cc(Cl)c1O)c1cc2ccccc2s1 |  |  |  |  |  | Active | Active
7 | O=C(CC(=O)c1cc(Cl)ccc1O)c1cc2ccccc2s1 | 2.7 mg/L (≈ 8.16 µM) | 2.22 mg/L (≈ 6.71 µM) | >97% | 5.3 mg/L (≈ 16 µM) | 2.73 mg/L (≈ 8.25 µM) |  | 
8 | Cc1ccc2oc(-c3cc4ccccc4s3)cc(=O)c2c1 | 0.61 mg/L (≈ 2.09 µM) | 0.62 mg/L (≈ 2.12 µM) |  | 22.9 mg/L (≈ 78.2 µM) | 7.22 mg/L (≈ 24.7 µM) |  | 
9 | Cc1ccc(C(=O)CC(=O)c2cc3ccccc3s2)c(O)c1 | 1.61 mg/L (≈ 5.19 µM) | 1.68 mg/L (≈ 5.41 µM) | >97% | 8.97 mg/L (≈ 28.9 µM) | 9.42 mg/L (≈ 30.4 µM) |  | 
10 | Cc1ccc(O)c(-c2cc(-c3cc4ccccc4s3)[nH]n2)c1 |  |  | >97% |  |  |  | 
11 | Oc1ccccc1-c1cc(-c2cc3ccccc3s2)[nH]n1 |  |  | >97% |  |  |  | 
12 | Cc1cc2oc(-c3cc4ccccc4s3)cc(=O)c2cc1Cl | 0.6 mg/L (≈ 1.84 µM) | 0.56 mg/L (≈ 1.71 µM) |  | 9.58 mg/L (≈ 29.3 µM) | 9.1 mg/L (≈ 27.8 µM) |  | 
13 | CO[C@H]1/C=C/O[C@@]2(C)Oc3c(C)c(O)c4c(O)c(c(/C=N/N5CCN(C)CC5)c(O)c4c3C2=O)NC(=O)/C(C)=C\C=C\[C@H](C)[C@H](O)[C@@H](C)[C@@H](O)[C@@H](C)[C@H](OC(C)=O)[C@@H]1C [RIFAMPIN] | 0.0042 mg/L (≈ 0.0051 µM) | 0.004 mg/L (≈ 0.00486 µM) |  | > 10 mg/L | > 10 mg/L |  | 
14 | NNC(=O)c1ccncc1 [ISONIAZID] | 0.0078 mg/L (≈ 0.0569 µM) | 0.075 mg/L (≈ 0.547 µM) |  | > 10 mg/L | > 10 mg/L |  | 

— ChEMBL document CHEMBL4431374, “Synthesis and Antitubercular Activity of New Benzo[b]thiophenes” (ACS Med Chem Lett, 2016)
